Data: ChEMBL document CHEMBL5058577, “EUbOPEN Chemogenomics Library 2 (Multiplex)” (2022)

System: HEK-293T
Test: Multiplex assay against HEK293T
Type: toxicity, cell-based
Details: human
How it was run: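 At seeding, live cells were stained with Hoechst33342, BioTracker Green Microtubule Cytoskeleton Dye, MitoTracker Red and Annexin V Alexa Fluor 680. After compound addition they were imaged on a CQ1 microscope at 37°C and 5% CO2, and CellPathfinder machine-learning gating sorted them into Hoechst high-intensity objects or normal cells, with normal cells further split into healthy, pyknosed or fragmented nuclei and pyknosed cells into mitotic or apoptotic. Tubulin, mitochondrial-mass and membrane-permeability phenotypes are given as per cents of cells with healthy nuclei.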

[1] = 12 h, 1 µM, compound concentration 1 uM, replicate 1
[2] = 12 h, 1 µM, compound concentration 1 uM, replicate 2
[3] = 12 h, 10 µM, compound concentration 10 uM, replicate 1
[4] = 12 h, 10 µM, compound concentration 10 uM, replicate 2
[5] = 24 h, 1 µM, compound concentration 1 uM, replicate 1
[6] = 24 h, 1 µM, compound concentration 1 uM, replicate 2
[7] = 24 h, 10 µM, compound concentration 10 uM, replicate 1
[8] = 24 h, 10 µM, compound concentration 10 uM, replicate 2
[9] = 48 h, 1 µM, compound concentration 1 uM, replicate 1
[10] = 48 h, 1 µM, compound concentration 1 uM, replicate 2
[11] = 48 h, 10 µM, compound concentration 10 uM, replicate 1
[12] = 48 h, 10 µM, compound concentration 10 uM, replicate 2

C[C@H](N)COC(=O)[C@@H](CCCCN)NC(=O)Cc1c(-c2ccc3ccccc3c2)[nH]c2c1ccc1ccccc12
Population Apoptotic (%) [1]: 22% | Population Fragmented Nuclei (%) [1]: 6% | Population Healthy Nuclei (%) [1]: 82% | Population Hoechst High Intensity Objects (%) [1]: 8% | Population Membrane Permeable-Phenotype (%) [1]: 0% | Population Mitochondria Different-Phenotype (%) [1]: 37% | Population Mitotic Cells (%) [1]: 77% | Population Normal (%) [1]: 91% | Population Pyknosed Nuclei (%) [1]: 10% | Population Tubulin-Different-Phenotype (%) [1]: 27% | Total Cell Count [1]: 458 | Population Apoptotic (%) [2]: 51% | Population Fragmented Nuclei (%) [2]: 8% | Population Healthy Nuclei (%) [2]: 74% | Population Mitochondria Different-Phenotype (%) [2]: 65% | Population Mitotic Cells (%) [2]: 48% | Population Pyknosed Nuclei (%) [2]: 16% | Population Tubulin-Different-Phenotype (%) [2]: 30% | Total Cell Count [2]: 291 | Population Apoptotic (%) [3]: 41% | Population Fragmented Nuclei (%) [3]: 7% | Population Healthy Nuclei (%) [3]: 78% | Population Hoechst High Intensity Objects (%) [3]: 11% | Population Membrane Permeable-Phenotype (%) [3]: 0% | Population Mitochondria Different-Phenotype (%) [3]: 60% | Population Mitotic Cells (%) [3]: 58% | Population Normal (%) [3]: 88% | Population Pyknosed Nuclei (%) [3]: 14% | Population Tubulin-Different-Phenotype (%) [3]: 54% | Total Cell Count [3]: 435 | Population Apoptotic (%) [4]: 61% | Population Fragmented Nuclei (%) [4]: 5% | Population Hoechst High Intensity Objects (%) [4]: 7% | Population Mitochondria Different-Phenotype (%) [4]: 72% | Population Mitotic Cells (%) [4]: 38% | Population Normal (%) [4]: 93% | Population Pyknosed Nuclei (%) [4]: 16% | Population Tubulin-Different-Phenotype (%) [4]: 50% | Total Cell Count [4]: 343 | Population Apoptotic (%) [5]: 25% | Population Fragmented Nuclei (%) [5]: 9% | Population Healthy Nuclei (%) [5]: 77% | Population Hoechst High Intensity Objects (%) [5]: 4% | Population Membrane Permeable-Phenotype (%) [5]: 0% | Population Mitochondria Different-Phenotype (%) [5]: 24% | Population Mitotic Cells (%) [5]: 75% | Population Normal (%) [5]: 95% | Population Pyknosed Nuclei (%) [5]: 12% | Population Tubulin-Different-Phenotype (%) [5]: 19% | Total Cell Count [5]: 638 | Population Apoptotic (%) [6]: 54% | Population Fragmented Nuclei (%) [6]: 7% | Population Healthy Nuclei (%) [6]: 80% | Population Hoechst High Intensity Objects (%) [6]: 7% | Population Membrane Permeable-Phenotype (%) [6]: 1% | Population Mitochondria Different-Phenotype (%) [6]: 47% | Population Mitotic Cells (%) [6]: 45% | Population Normal (%) [6]: 92% | Population Tubulin-Different-Phenotype (%) [6]: 25% | Total Cell Count [6]: 352 | Population Apoptotic (%) [7]: 41% | Population Fragmented Nuclei (%) [7]: 6% | Population Healthy Nuclei (%) [7]: 78% | Population Hoechst High Intensity Objects (%) [7]: 6% | Population Membrane Permeable-Phenotype (%) [7]: 0% | Population Mitochondria Different-Phenotype (%) [7]: 57% | Population Mitotic Cells (%) [7]: 58% | Population Normal (%) [7]: 93% | Population Pyknosed Nuclei (%) [7]: 14% | Population Tubulin-Different-Phenotype (%) [7]: 45% | Total Cell Count [7]: 539 | Population Apoptotic (%) [8]: 48% | Population Fragmented Nuclei (%) [8]: 9% | Population Healthy Nuclei (%) [8]: 80% | Population Hoechst High Intensity Objects (%) [8]: 7% | Population Mitochondria Different-Phenotype (%) [8]: 54% | Population Mitotic Cells (%) [8]: 51% | Population Normal (%) [8]: 92% | Population Pyknosed Nuclei (%) [8]: 10% | Population Tubulin-Different-Phenotype (%) [8]: 42% | Total Cell Count [8]: 439 | Population Apoptotic (%) [9]: 15% | Population Fragmented Nuclei (%) [9]: 13% | Population Healthy Nuclei (%) [9]: 78% | Population Hoechst High Intensity Objects (%) [9]: 4% | Population Membrane Permeable-Phenotype (%) [9]: 2% | Population Mitochondria Different-Phenotype (%) [9]: 16% | Population Mitotic Cells (%) [9]: 84% | Population Normal (%) [9]: 95% | Population Pyknosed Nuclei (%) [9]: 7% | Population Tubulin-Different-Phenotype (%) [9]: 13% | Total Cell Count [9]: 963 | Population Apoptotic (%) [10]: 37% | Population Fragmented Nuclei (%) [10]: 11% | Population Healthy Nuclei (%) [10]: 79% | Population Membrane Permeable-Phenotype (%) [10]: 0% | Population Mitochondria Different-Phenotype (%) [10]: 29% | Population Mitotic Cells (%) [10]: 62% | Population Pyknosed Nuclei (%) [10]: 9% | Population Tubulin-Different-Phenotype (%) [10]: 17% | Total Cell Count [10]: 540 | Population Apoptotic (%) [11]: 27% | Population Fragmented Nuclei (%) [11]: 13% | Population Healthy Nuclei (%) [11]: 78% | Population Hoechst High Intensity Objects (%) [11]: 6% | Population Membrane Permeable-Phenotype (%) [11]: 0% | Population Mitochondria Different-Phenotype (%) [11]: 44% | Population Mitotic Cells (%) [11]: 72% | Population Normal (%) [11]: 93% | Population Pyknosed Nuclei (%) [11]: 7% | Population Tubulin-Different-Phenotype (%) [11]: 33% | Total Cell Count [11]: 781 | Population Apoptotic (%) [12]: 32% | Population Fragmented Nuclei (%) [12]: 14% | Population Healthy Nuclei (%) [12]: 79% | Population Hoechst High Intensity Objects (%) [12]: 4% | Population Mitochondria Different-Phenotype (%) [12]: 43% | Population Mitotic Cells (%) [12]: 67% | Population Normal (%) [12]: 95% | Population Pyknosed Nuclei (%) [12]: 6% | Population Tubulin-Different-Phenotype (%) [12]: 35% | Total Cell Count [12]: 681
